ERAP1 inh – inhibitors of human ERAP1 aminopeptidase; Q9NZ08; 340,000 compounds, 0.15% hits; inhibition, % at 10.7 µM; recombinant ERAP1, Leu-AMC fluorescence, 60 min; AID 652197;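 active = mean replicate inhibition of at least 30%, or all replicates individually reaching that 30% level; inactive = mean below 30% and not every replicate reaching it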;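 note: 0% = neutral control wells and 100% = L-leucinethiol positive control wells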
SIRT5 block – sirtuin-5 (human) deacylase inhibition | Purified SirT5, succinyl-peptide AMC, trypsin-coupled fluorescence | inhibition, % at 15 µM | 330,000 compounds, 1.1% hits; in the data active = inhibition above about 15%
Target sequence (Q9NXA8 whole entry, looked up): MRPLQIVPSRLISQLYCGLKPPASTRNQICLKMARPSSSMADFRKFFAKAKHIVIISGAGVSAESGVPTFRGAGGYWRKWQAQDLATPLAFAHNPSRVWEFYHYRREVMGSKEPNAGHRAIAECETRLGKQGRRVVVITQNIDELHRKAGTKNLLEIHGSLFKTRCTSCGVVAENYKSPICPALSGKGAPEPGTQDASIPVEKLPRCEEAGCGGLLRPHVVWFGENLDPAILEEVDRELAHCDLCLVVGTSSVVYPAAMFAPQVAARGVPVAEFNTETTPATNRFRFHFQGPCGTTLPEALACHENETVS
FGF22 binding – shifts melting point of recombinant human FGF22; recombinant FGF22 thermal shift, SYPRO orange fluorescence; percent of sucrose octasulfate shift, DMSO zero; activity (Tm shift, normalised), % at 9.99 µM; 340,000 compounds, 1.5% hits; AID 651658;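 active = mean Tm shift, scaled 0 neutral to 100 positive control, at about 1.3% or above, every replicate too, limit read from the data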
Target sequence (Q9HCT0 whole entry, looked up): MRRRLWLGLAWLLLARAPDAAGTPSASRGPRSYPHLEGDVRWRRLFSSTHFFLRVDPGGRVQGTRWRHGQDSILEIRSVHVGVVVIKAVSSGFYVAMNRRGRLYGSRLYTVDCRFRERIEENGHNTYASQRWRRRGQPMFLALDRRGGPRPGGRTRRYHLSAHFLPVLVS
FN deposition inh – fibronectin deposition inhibition | AID 743247 | 350,000 compounds, 0.086% hits | AH1F fibroblasts, Alexa488-fibronectin deposition fluorescence, overnight | inhibition, % at 12.6 µM;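 active = mean inhibition across replicates of 30% or more, regardless of how many single replicates reach that level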;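 note: positive control wells lacked labelled fibronectin entirely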
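Assay system: AH1F fibroblasts / Quantity: 10000 cells per well / Medium: DMEM plus 2% serum, read in PBS / Reagent: labelled fibronectin 24 nM / Dosing: single dose, pinned / Times: 1 h cell attachment, overnight exposure to compound and label / Signal: fluorescence, ex 485 nm, em 525 nm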
PGC1a acetyl inh – lowers PGC1a acetylation signal in U2OS cells; AlphaScreen anti-acetyl-lysine; with virally co-expressed GCN5 acetyltransferase; inhibition, % at 15.6 µM; 350,000 compounds, 0.17% hits;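 active = every replicate shows inhibition of at least 40%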;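 note: 0% = neutral control wells and 100% = positive control wells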
An asterisk follows results filed as active; x = not tested or not shown. Most compounds without a hit are left out; they make up all but 2.2% or so of the library.

SMILES	ERAP1 inh	SIRT5 block	FGF22 binding	FN deposition inh	PGC1a acetyl inh
C[C@@H]1CN([C@H](C)CO)S(=O)(=O)c2ccc(C#CC(C)(C)O)cc2O[C@H]1CN(C)C(=O)CC1CC1	4	3	0	-6	-17
C[C@H]1CN([C@@H](C)CO)C(=O)Cc2cc(NC(=O)Cn3cnnn3)ccc2O[C@@H]1CN(C)S(=O)(=O)c1ccc(F)cc1	4	0	0	x	5
CC(C)(C)c1ccc(S(=O)(=O)NC(=O)C2(C)CCN2C(=O)Cc2cccc3ccccc23)cc1 (stereo not given)	-4	2	6.1*	-7	2
CN(CC(=O)Nc1ccc(F)c(F)c1F)C(=O)CCCc1nc2ccccc2c(=O)[nH]1	-2	-5	0	-3	3
CCC(=O)Nc1ccc2c(c1)C(=O)N(C)[C@H]1CC[C@@H](CC(=O)NCc3ccccc3)O[C@@H]1CO2	1	-8	0	-47	-6
O=C(CCN1CCCCC1)N[C@@H]1CC[C@@H](CCNS(=O)(=O)c2ccc(Cl)cc2)O[C@H]1CO	3	0	0	x	4
C[C@H]1CN([C@@H](C)CO)C(=O)c2cc(NC(=O)Nc3ccc4c(c3)OCO4)ccc2O[C@H]1CN(C)C(=O)Nc1ccc2c(c1)OCO2	0	16*	-1	x	-2
C[C@H](CO)N1C[C@H](C)[C@H](CN(C)C(=O)Nc2ccc3c(c2)OCO3)Oc2ccc(NC(=O)Nc3ccc(C(F)(F)F)cc3)cc2C1=O	0	15*	0	x	1
O=C(O)c1ccc2c(c1)ncn2C1CCCC1	-7	21*	0	-19	-8
Cc1ccccc1C(=O)O/N=C(\N)Cc1cccs1	-1	0	0	x	3
COc1ccc(NC(=O)Nc2ccc3c(c2)C(=O)N([C@@H](C)CO)C[C@H](C)[C@H](CN(C)Cc2ccc(-c4ccccc4)cc2)O3)cc1	-2	20*	-1	x	1
Cc1ccc(NC(=O)Cn2cnc3ccccc32)cc1C	1	1	43*	x	13
CCCC#Cc1cnc2c(c1)C(=O)N([C@H](C)CO)C[C@@H](C)[C@H](CN(C)C(=O)CCN1CCCCC1)O2	x	x	x	-3	14
Cc1ccccc1-c1cnc2c(c1)C(=O)N([C@H](C)CO)C[C@@H](C)[C@@H](CN(C)C(=O)c1cccnc1)O2	-1	-3	0	x	4
CCOC(=O)NC1CCc2cc(OC)c(OC)c(OC)c2-c2ccc(SC)c(=O)cc21 (stereo not given)	5	x	0	-35	x
O=C(c1cc(COc2ccc(F)cc2Cl)on1)N1CC[C@@H]2CCCC[C@H]2C1	-7	34*	0	-2	-2
COCC(=O)NC[C@@H]1[C@H](c2ccccc2)[C@@H](CO)N1C(C)=O	0	2	0	2	-5
CCOc1ccccc1NC(=O)c1cc(C(=O)c2cc(Br)ccc2O)coc1=N	2	0	45*	1	11
COc1ccc(-c2noc(CCC(=O)NCCCN3CCC(C)CC3)n2)cc1	x	x	x	x	0
COc1ccc(S(=O)(=O)Nc2ccc3c(c2)C(=O)N([C@@H](C)CO)C[C@@H](C)[C@H](CN(C)Cc2ccncc2)OCCCC[C@H](C)O3)cc1	-2	17*	-1	x	0
CNC[C@@H](Cc1ccccc1)NC[C@@H](CC1CCCCC1)NCCCc1ccccc1	1	-1	0	1	-55
O=C(C[C@H]1C[C@H]2c3cc(NC(=O)c4ccc5c(c4)OCO5)ccc3O[C@H]2[C@@H](CO)O1)NC1CCCC1	-2	-5	0	-22	2
COc1ccc(CN(C)C[C@@H]2Oc3ccc(NS(=O)(=O)c4c(C)noc4C)cc3CC(=O)N([C@@H](C)CO)C[C@@H]2C)cc1	-10	24*	1	-2	2
O=C(NCc1cccnc1)/C(=C\c1ccc(-c2ccc(Cl)c(Cl)c2)o1)S(=O)(=O)c1ccccc1	-2	0	0	31*	59*
CCOC(=O)NC(=O)CSc1nnc(C2CC2)n1Cc1ccco1	-4	-2	43*	8	0
SMILES	ERAP1 inh	SIRT5 block	FGF22 binding	FN deposition inh	PGC1a acetyl inh
C[C@H](CO)N1C[C@H](C)[C@H](CN(C)S(=O)(=O)c2ccccc2)OCCCC[C@H](C)Oc2ccc(NS(=O)(=O)c3ccc(Cl)cc3)cc2C1=O	1	15*	0	3	-3
Cc1nn(CC(=O)N(C)C)c(=O)c2ccccc12	1	19*	x	7	2
CCN(CC)Cc1c(O)ccc2c(C)c(CC(=O)OC)c(=O)oc12	x	x	x	4	4
CCN1CCN(C(=O)NC(c2ccc(C)c(F)c2)C(Cl)Cl)CC1 (stereo not given)	4	3	44*	9	-9
CC(C)(C)NCC(O)COc1ccc(Br)cc1 (stereo not given)	-5	-5	44*	3	x
O=C(Nc1cc(F)ccc1F)N[C@H]1CC[C@H](CCn2cc(C3CC3)nn2)O[C@@H]1CO	0	-1	0	-14	-3
CO[C@@H]1CN(C)C(=O)c2ccc(NS(C)(=O)=O)cc2OC[C@H](C)N(Cc2cncnc2)C[C@H]1C	-2	6	0	7	3
CCOc1ccc2[nH]c(=O)c(CN(CCCN3CCOCC3)Cc3nnnn3Cc3ccc(OC)cc3)cc2c1	-1	-5	43*	2	x
Cc1ccc(C(C)C)c(OCCOCCN2CCNCC2)c1	2	1	0	-3	-14
COCCCN=C1NN=C(c2cc(C)n(-c3ccccc3)c2C)CS1	-2	1	0	1	3
COc1cccc(-c2ccc([C@H]3[C@@H](CO)N4C(=O)CN(C(=O)C5CCOCC5)C[C@@H]34)cc2)c1	3	-6	x	x	-25
COC(=O)C[C@H]1C[C@@H]2c3cc(NC(=O)NC4CCCCC4)ccc3O[C@@H]2[C@H](CO)O1	0	2	0	x	-3
Cc1nc2[nH]c(=S)[nH]c(=O)c2nc1C	0	-3	0	-8	-8
CC(C)S(=O)(=O)C1=NSC2=NC(=O)/C(=C\c3ccc(-c4ccccc4)o3)C(=N)N21	x	x	x	x	-16
CN(C)CCNc1oc(COc2ccc(-c3ccccc3)cc2)nc1C#N	2	x	0	x	58*
CC(=O)Nc1ccc(/C(C)=N/NC(=O)c2ccc(CN3CCOCC3)cc2)cc1	-1	35*	0	3	11

From PubChem BioAssay
